Test results published in ChEMBL document CHEMBL1134677, “Synthesis and biological evaluation of a novel series of furans: ligands selective for estrogen receptor alpha” (J Med Chem, 2001).

Assays:
[1] = target: Estrogen receptor beta (Homo sapiens) (UniProt Q92731); assay: Relative binding affinity towards estrogen receptor 2 determined by a competitive radiometric binding assay using 10 nM [3H]estradiol as the radioligand
Outline: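 Competitive radiometric binding with purified human ERβ and 10 nM [3H]estradiol tracer. Hydroxylapatite captured the bound complex. Incubation was at 0 °C for 18–24 h. Competitors were dissolved in 1:1 DMF:TEA. RBA is relative to estradiol (100%). Duplicate independent experiments were run, with CV <0.3.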

[2] = target: T1, Estrogen receptor (Homo sapiens) (UniProt P03372); assay: Relative binding affinity (RBA) for ER alpha (Estrogen receptor alpha) determined by a competitive radiometric binding assay using 10 nM [3H]estradiol as the radioligand
T1 sequence (whole entry): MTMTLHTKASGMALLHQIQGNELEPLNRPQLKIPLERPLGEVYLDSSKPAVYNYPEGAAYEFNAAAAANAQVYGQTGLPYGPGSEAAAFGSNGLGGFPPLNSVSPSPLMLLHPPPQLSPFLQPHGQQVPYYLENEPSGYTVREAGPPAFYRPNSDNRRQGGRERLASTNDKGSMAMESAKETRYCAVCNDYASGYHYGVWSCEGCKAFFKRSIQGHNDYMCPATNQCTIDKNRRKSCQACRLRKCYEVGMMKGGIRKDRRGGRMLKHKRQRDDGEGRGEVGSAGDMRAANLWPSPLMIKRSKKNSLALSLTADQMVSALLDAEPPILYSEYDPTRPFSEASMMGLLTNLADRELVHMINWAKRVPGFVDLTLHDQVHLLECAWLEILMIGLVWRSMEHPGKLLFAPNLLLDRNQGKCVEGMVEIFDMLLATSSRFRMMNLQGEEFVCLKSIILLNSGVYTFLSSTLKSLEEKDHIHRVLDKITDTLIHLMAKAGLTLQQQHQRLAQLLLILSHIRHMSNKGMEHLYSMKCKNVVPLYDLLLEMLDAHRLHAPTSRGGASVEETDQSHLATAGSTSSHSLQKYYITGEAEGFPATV
Outline: (§1)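 Competitive radiometric binding with purified human ERα and 10 nM [3H]estradiol tracer. Bound receptor–ligand complex was adsorbed on hydroxylapatite. Incubation was at 0 °C for 18–24 h. Unlabeled competitors were dissolved in 1:1 DMF:TEA. RBA is expressed relative to estradiol (100%). Duplicate separate experiments were run, with CV <0.3.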

[3] = system: Estrogen receptor (Ovis aries); assay: Relative binding affinity (RBA) for ER alpha using lamb uterine cytosol determined by a competitive radiometric binding assay using 10 nM [3H]estradiol as the radioligand; conditions: Uterus
[4] = target: T1, Estrogen receptor (Homo sapiens); assay: Relative binding affinity for Estrogen receptor alpha compared 10 nM [3H]estradiol; outline: as §1

Sequence of Estrogen receptor beta (Homo sapiens) (Q92731 whole entry): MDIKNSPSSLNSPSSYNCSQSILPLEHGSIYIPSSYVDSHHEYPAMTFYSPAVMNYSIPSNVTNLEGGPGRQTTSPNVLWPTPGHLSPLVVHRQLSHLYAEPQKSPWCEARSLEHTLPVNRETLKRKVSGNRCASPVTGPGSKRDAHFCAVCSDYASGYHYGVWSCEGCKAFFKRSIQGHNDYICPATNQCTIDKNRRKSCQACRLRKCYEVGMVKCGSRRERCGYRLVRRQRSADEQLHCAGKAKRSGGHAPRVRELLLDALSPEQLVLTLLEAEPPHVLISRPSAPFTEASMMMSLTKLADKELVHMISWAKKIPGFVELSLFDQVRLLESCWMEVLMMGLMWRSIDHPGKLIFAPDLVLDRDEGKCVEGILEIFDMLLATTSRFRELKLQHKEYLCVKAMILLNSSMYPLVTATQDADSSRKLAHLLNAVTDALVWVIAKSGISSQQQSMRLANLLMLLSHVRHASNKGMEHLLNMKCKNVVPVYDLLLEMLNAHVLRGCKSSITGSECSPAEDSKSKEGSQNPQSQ

SMILES | relative binding affinity (RBA) [1] | relative binding affinity (RBA) [2] | relative binding affinity (RBA) [3] | relative binding affinity (RBA) [4]
CCCCc1c(-c2ccc(O)cc2)oc(-c2ccc(O)cc2)c1-c1ccc(O)cc1 | 3.9 | 21 | 1.3 | 
Oc1ccc(-c2cc(-c3ccc(O)cc3)c(-c3ccccc3)o2)cc1 |  |  | 0.04 | 
CC(C)Cc1c(-c2ccc(O)cc2)nn(-c2ccc(O)cc2)c1-c1ccc(O)cc1 | 0.89 |  |  | 75
CCc1c(-c2ccc(O)cc2)cc(-c2ccccc2)n1-c1ccc(O)cc1 |  |  | 0.5 | 
CCc1c(-c2ccccc2)oc(-c2ccc(O)cc2)c1-c1ccc(O)cc1 | 4.5 | 14.8 | 0.45 | 
Oc1ccc(-c2cc(-c3ccccc3)c(-c3ccc(O)cc3)o2)cc1 |  |  | 0.13 | 
Oc1ccc(-c2cc(-c3ccccc3)c(-c3ccc(O)cc3)s2)cc1 |  |  | 0.03 | 
CCCc1c(-c2ccc(O)cc2)oc(-c2ccccc2)c1-c1ccc(O)cc1 | 15 | 140 | 3.6 | 
Oc1ccc(-c2oc(-c3ccc(O)cc3)c(-c3ccc(O)cc3)c2-c2ccc(O)cc2)cc1 | 0.25 | 8.7 | 0.84 | 
Cc1c(-c2ccc(O)cc2)oc(-c2ccc(O)cc2)c1-c1ccc(O)cc1 | 0.62 | 40 | 2.9 | 
CCc1c(-c2ccc(O)cc2)oc(-c2ccccc2)c1-c1ccccc1 | 3.4 | 10.8 | 0.44 | 
CCc1c(-c2ccc(O)cc2)oc(-c2ccc(O)cc2)c1-c1ccccc1 | 3 | 16.5 | 0.7 | 
CCc1c(-c2ccc(O)cc2)oc(-c2ccccc2)c1-c1ccc(O)cc1 | 7.1 | 82 | 4.6 | 
CCCc1c(-c2ccc(O)cc2)nn(-c2ccc(O)cc2)c1-c1ccc(O)cc1 |  |  |  | 49
CCc1c(-c2ccc(O)cc2)oc(-c2ccc(O)cc2)c1-c1ccc(O)cc1 |  | 140 | 6.5 | 
CCc1c(-c2ccccc2)oc(-c2ccccc2)c1-c1ccc(O)cc1 | 0.07 | 0.15 | 0.02 | 
CCCc1c(-c2ccc(O)cc2)oc(-c2ccc(O)cc2)c1-c1ccc(O)cc1 | 1.8 | 100 | 3.6 | 
Oc1ccc(-c2cc(-c3ccc(O)cc3)c(-c3ccccc3)s2)cc1 |  |  | 0.04 | 
CCc1c(-c2ccccc2)oc(-c2ccc(O)cc2)c1-c1ccccc1 | 2 | 6.8 | 0.1 | 
